A selection follows.
Apaf1 activ – activators of human Apaf-1 apoptosome. actives 0.31% (n = 330,000). activity change, negative = activation, % at 20 µM. O14727. Apaf-1 apoptosome caspase-3 activation, DEVD-Rh110 fluorescence; stronger effect = lower value;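 active means activity change at or below -40% at 20 µM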
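Material: reconstituted apoptosome of Apaf-1, cytochrome c, caspase-9, procaspase-3; times: 30 min preincubation, 50 min reaction, room temperature; measured by: fluorescence, 540 nm emission, 480 nm excitation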
Rh110 interf act – Rh110 signal interference in Apaf-1 activator counter-screen | Rh110 fluorescence interference, quenched caspase reaction, Ex480/Em540 | shares compounds with Apaf1 activ | 980 tested, under 10 active | fluorescence interference (activity change), % at 20 µM, hits read low;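 active means mean activity change at or below -40% when tested at 20 µM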
Apaf-1 act conf2 – confirmation of human Apaf-1 activators; shares compounds with Apaf1 activ; reconstituted apoptosome caspase-3 activity, DEVD-Rh110 fluorescence; stronger effect = lower value; activity change, negative = activation, % at 20 µM; actives 5% (n = 980); AID 504617;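 active means mean activity change at or below -40%, meaning activation of 40% or more, at 20 µM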
Starred values were filed as active, the others as inactive.

Screening CC(C)(C)c1ccc(/C=C(\C#N)C(=O)Nc2ccccn2)cc1 returned Apaf1 activ -186.1*, Rh110 interf act 2.2 and Apaf-1 act conf2 20.8.
For O=C(Nc1ccc(N2CCCC2)cc1)C(Cl)c1ccccc1 (stereo not drawn) the results were Apaf1 activ 65.0.
For CCN(CC)CCOc1ccc(/C(=C(/Cl)c2ccccc2)c2ccccc2)cc1 the results were Apaf1 activ 66.2.
`CC(=O)Nc1ccc(S(=O)(=O)Nc2nc3ccccc3nc2Nc2ccc(C(=O)O)c(O)c2)cc1` gave Apaf1 activ 58.3.
For Cc1cc(OC(=O)c2ccccc2)n(CCC#N)n1 the results were Apaf1 activ 43.2.
Screening CCOc1cc(/C=C2\C(=O)N(c3nc(-c4ccc(Br)cc4)cs3)N=C2c2ccccc2)ccc1O returned Apaf1 activ 53.4.
`CCC1(c2ccccc2)NC(=O)N(CC(=O)Nc2cc(Cl)ccc2N2CCN(C)CC2)C1=O` (stereo not drawn) gave Apaf1 activ 58.2.
`COc1cc2c3nnc(-c4ccc(F)cc4)c-3cn(Cc3cccc(C)c3)c2cc1OC` gave Apaf1 activ 52.9.
For CC(=C/c1ccco1)/C=N/NC(=O)CSc1nnc(SCc2ccc(C)cc2)s1 the results were Apaf1 activ -89.9*, Rh110 interf act 5.7 and Apaf-1 act conf2 33.8.
`Cc1[nH]cnc1CSCc1ccc(Cl)cc1` gave Apaf1 activ -426.1*, Rh110 interf act 3.3 and Apaf-1 act conf2 15.8.
For CN(C)CCCN1c2ccccc2Sc2ccc(C(F)(F)F)cc21 the results were Apaf1 activ 42.9.
`OCC1(Cc2ccccc2)CCN(Cc2ccc(-c3ccco3)cc2)CC1` gave Apaf1 activ -81.6*, Rh110 interf act -0.8 and Apaf-1 act conf2 4.8.
`COC(=O)c1c(NC(=O)COc2ccc(Cl)cc2)sc2c1CC(C)(C)NC2(C)C` gave Apaf1 activ 61.3.
For CCC(C)(C)c1ccc(OCCCC[n+]2ccccc2)c(C(C)(C)CC)c1 the results were Apaf1 activ 50.8.
For COc1cc(NC(=O)CN2C(=O)NC3(CCOc4ccccc43)C2=O)cc(OC)c1 (stereo not drawn) the results were Apaf1 activ 58.5.
COc1ccc(N2CCN(C(=O)Cc3ccc(OC)c(OC)c3)CC2)cc1 was read as Apaf1 activ -535.1*, Rh110 interf act 5.5 and Apaf-1 act conf2 -4.2.
For Oc1ccc(C[C@H]2CNCCN2CCCCC2CCCCC2)cc1 the results were Apaf1 activ 40.6.
Screening C#CCOCCOCCOCCNc1nc(N2CCN(C(=O)CCCCCCCCCCNC(=O)[C@H]([C@@H](C)CC)n3cc(CCCCCN)nn3)CC2)nc(N2CCN(C(=O)CCCCCCCCCCNC(=O)[C@H](CCCCN)n3cc(CCCC(=O)O)nn3)CC2)n1 returned Apaf1 activ 55.7.
For COc1ccc(C(CC(=O)c2ccc(O)cc2)S(=O)(=O)c2ccc(C)cc2)cc1 (stereo not drawn) the results were Apaf1 activ -63.9*, Rh110 interf act -4.3 and Apaf-1 act conf2 5.9.
For CCOC(=O)c1ccc(N=c2sc(C(=O)OC)cc(=O)n2CCCN2CCOCC2)cc1 the results were Apaf1 activ 2.5.
Screening Cc1nn(-c2ccccc2)c(N2CCCC2)c1/C=C1\N=C(c2ccc(OC(C)C)cc2)OC1=O returned Apaf1 activ 51.7.
`CC(=O)N1CCc2cc(Br)cc(S(=O)(=O)NCCCN3CCCC(C)C3)c21` (stereo not drawn) gave Apaf1 activ -40.5*, Rh110 interf act -5.0 and Apaf-1 act conf2 12.5.
For O=C1C(NS(=O)(=O)c2cccs2)=C(N2CCN(c3ccccc3)CC2)C(=O)c2ccccc21 the results were Apaf1 activ 41.2.
For CCCCNC1=CC(=O)C(=O)c2ccccc21 the results were Apaf1 activ 95.5.
O=C(CN1CCc2cc3c(cc2C1)OCCCO3)Nc1cccc([N+](=O)[O-])c1 was read as Apaf1 activ 43.3.
For COc1cccc(-c2sc3ccc(OC)cc3c2-c2ccc(OCCN3CCCC3)cc2)c1 the results were Apaf1 activ 69.9.
O=C1CC(c2ccccc2)n2ncnc2N1 (stereo not drawn) was read as Apaf1 activ -347.5*, Rh110 interf act 3.5 and Apaf-1 act conf2 11.1.
For COC(=O)c1nn(-c2ccc(OC)cc2)c(=O)cc1Sc1ccc(C)cc1 the results were Apaf1 activ -333.1*, Rh110 interf act -3.6 and Apaf-1 act conf2 12.0.
Screening CC1(C)OC(C)(C)/C(=C/Nc2ccc(O)cc2)C1=O returned Apaf1 activ 48.1.
For Cc1cc(C)c(C2=CC(c3ccccc3)n3ncnc3N2)cc1C (stereo not drawn) the results were Apaf1 activ -214.9*.
Screening COc1ccc(CN(CCN(C)C)c2ccccn2)cc1 returned Apaf1 activ 3.3.
`Cc1cccc(C)c1OCC(=O)N(Cc1ccco1)C1CCS(=O)(=O)C1` (stereo not drawn) gave Apaf1 activ -378.0*, Rh110 interf act 4.7 and Apaf-1 act conf2 -0.2.
`CSc1ccc2c(c1)N(CCC1CCCCN1C)c1ccccc1S2` (stereo not drawn) gave Apaf1 activ 54.7.
`CCc1ccccc1OCC(=O)Nc1ccc(N2CCCC2)cc1C` gave Apaf1 activ 42.7.
For COc1cccc(NC(=O)C(Sc2nnc(Nc3ccccc3C)s2)c2ccccc2)c1 (stereo not drawn) the results were Apaf1 activ -275.8*, Rh110 interf act 15.9 and Apaf-1 act conf2 6.1.
`CCCCCc1cc(=O)oc2c(C(CCN(CC)CC)c3ccc(OC)cc3)c(OC)cc(OC)c12` (stereo not drawn) gave Apaf1 activ 60.6.
Screening Cc1cccc(NC(=O)CN2CCN(C(=O)c3oc4c(Cl)cccc4c3C)CC2)c1C returned Apaf1 activ 69.9.
For O=C1C(=O)c2c(C(=O)c3ccccc3)coc2-c2ccccc21 the results were Apaf1 activ 55.2.
Screening O=C(CSc1nnnn1-c1ccc(C(=O)O)cc1)NC1CC1 returned Apaf1 activ -324.1*, Rh110 interf act -3.2 and Apaf-1 act conf2 7.2.
For O=C(O)CCCNc1cc(N2CCN(C(=O)c3ccco3)CC2)c2noc3c2c1C(=O)c1ccccc1-3 the results were Apaf1 activ 59.9.
`Nc1ccc(O)c2ccccc12` gave Apaf1 activ 67.7.
CN(C)c1ccc(NC2=C(Cl)C(=O)c3ccccc3C2=O)cc1 was read as Apaf1 activ 42.9.
For Nc1c(C(=O)NCc2ccc(F)cc2)c2nc3ccccc3nc2n1CCCN1CCOCC1 the results were Apaf1 activ 59.2.
CCCCCCCCCCCCCCCC[n+]1cccc2ccccc21 was read as Apaf1 activ 91.1.
Cc1cc(C)n(-c2cc(Cl)cc(Cl)c2)c(=O)c1C#N was read as Apaf1 activ -403.0*, Rh110 interf act 11.6 and Apaf-1 act conf2 10.6.
Screening CCc1ccc(OCC(O)CN2CCC(CN3C(=O)c4cccc5cccc(c45)C3=O)CC2)cc1 (stereo not drawn) returned Apaf1 activ 42.0.
Screening CCc1ccc(N2C(=O)C(Cl)=C(Nc3ccc(C(=O)N4CCCC4)cc3)C2=O)cc1 returned Apaf1 activ 41.4.
